ChEMBL document CHEMBL3817745, “Structure-Activity Relationship for the 4(3H)-Quinazolinone Antibacterials” (J Med Chem, 2016)
Converted amounts (≈) assume the structure as drawn. The source made the active and inactive calls. The calls are words filed in the database; no cut-off is given here.

Key:
[1] = AUC (0 to infinity) in ICR mouse peritonitis model infected with methicillin resistant Staphylococcus aureus ATCC 27660 at 10 mg/kg, po administered as single dose through gavage by UPLC analysis; format: ADME, organism-based; parameters: dose 10 mg/kg, route oral, time infinity; conditions: ICR, in vivo
Summary of the method: (§1)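 Female ICR mice, single 10 mg/kg oral gavage in 25% DMSO/55% propylene glycol/20% PBS (2.5 mg/mL); n = 3 per time point; terminal blood 0.5–30 h; plasma protein-precipitated with acetonitrile containing internal standard, quantified by UPLC-UV or MRM against mouse-plasma calibration curve (0–50 μg/mL).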

Bacillus cereus = test: Antibacterial activity against Bacillus cereus ATCC 13061 incubated for 16 to 20 hrs by microdilution method; format: functional
Summary of the method: (§2)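 CLSI broth microdilution. 2-fold serial dilutions were made in cation-adjusted Mueller–Hinton broth, with 5% lysed horse blood added for Streptococcus strains, in triplicate. Inoculum 5×10^5 CFU/mL. Plates incubated 36 °C for 16–20 h. MIC taken as the lowest concentration visibly inhibiting growth.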

Staphylococcus aureus [2] = test: […] activity against methicillin-resistant Staphylococcus aureus NRS70; format: functional; conditions: read-out: MBC99.9
Mus musculus [3] = test: Tmax in ICR mouse peritonitis model infected with methicillin resistant Staphylococcus aureus ATCC 27660 at 10 mg/kg, po administered as single dose through gavage by UPLC analysis; format: ADME, organism-based; conditions: in vivo; summary of the method: as §1
[4] = Hemolytic activity against human RBC at 64 ug/ml relative to control; format: ADME, cell-based, Erythrocyte
Summary of the method: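 Hemolysis was measured at a fixed 64 μg/mL on a 10% red-cell suspension from heparinized human blood. Triton-X served as the positive control, and results are given as percent hemolysis.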

Bacillus licheniformis = test: Antibacterial activity against Bacillus licheniformis ATCC 12759 incubated for 16 to 20 hrs by microdilution method; format: functional; summary of the method: as §2
Staphylococcus aureus [5] = test: Antibacterial activity against methicillin resistant Staphylococcus aureus ATCC 27660 infected in iv dosed ICR mouse model of peritonitis assessed as mouse survival administered at 30 mins and 4.5 hrs post infection measured for 48 hrs; format: functional; conditions: ATCC 27660, iv
[6] = Protein binding in human plasma at 10 uM after 6 hrs by UPLC based equillibrium dialysis method; format: ADME, cell-free; conditions: read-out: PPB (converted)
[7] = AUC (0 to infinity) in ICR mouse peritonitis model infected with methicillin resistant Staphylococcus aureus ATCC 27660 at 10 mg/kg, iv administered as single dose by UPLC analysis; format: ADME, organism-based; parameters: dose 10 mg/kg, time infinity, route intravenous; conditions: ICR, in vivo
Acinetobacter baumannii = test: Antibacterial activity against Acinetobacter baumannii ATCC 17961 incubated for 16 to 20 hrs by microdilution method; format: functional; summary of the method: as §2
Staphylococcus aureus [8] = test: Antibacterial activity against vancomycin/methicillin-resistant Staphylococcus aureus VRS1 clinical isolate incubated for 16 to 20 hrs by microdilution method; format: functional
Pseudomonas aeruginosa = test: Antibacterial activity against Pseudomonas aeruginosa […] incubated for 16 to 20 hrs by microdilution method; format: functional; summary of the method: as §2
[9] = Terminal half life in ICR mouse peritonitis model infected with methicillin resistant Staphylococcus aureus ATCC 27660 at 10 mg/kg, po administered as single dose through gavage by UPLC analysis; format: ADME, organism-based; conditions: ICR, in vivo, read-out: beta t1/2; summary of the method: as §1
[10] = system: Staphylococcus haemolyticus; test: Antibacterial activity against Staphylococcus haemolyticus ATCC 29970 incubated for 16 to 20 hrs by microdilution method; format: functional
[11] = Clearance in ICR mouse peritonitis model infected with methicillin resistant Staphylococcus aureus ATCC 27660 at 10 mg/kg, iv administered as single dose measured up to 8 hrs by UPLC analysis; format: ADME, organism-based; conditions: in vivo
Summary of the method: (§3)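 Fast PK: female ICR mice (n = 2 per time point) given single tail-vein iv injection at 5, 10 or 20 mg/kg in 25% DMSO/65% propylene glycol/10% water (2.5, 5 or 10 mg/mL); terminal cardiac blood at 5 min, 40 min, 2, 4, 8 h; plasma analysed by UPLC with internal standard calibration.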

[12] = AUC (0 to last) in ICR mouse peritonitis model infected with methicillin resistant Staphylococcus aureus ATCC 27660 at 10 mg/kg, iv administered as single dose measured up to 8 hrs by UPLC analysis; format: ADME, organism-based; parameters: dose 10 mg/kg, time 0 - last, route intravenous; conditions: ICR, in vivo; summary of the method: as §3
Enterococcus faecalis [13] = test: Antibacterial activity against vancomycin-resistant Enterococcus faecalis 99 clinical isolate incubated for 16 to 20 hrs by microdilution method; format: functional
Staphylococcus aureus [14] = test: […] activity against multidrug resistant Staphylococcus aureus ATCC 27660; format: functional; conditions: read-out: MBC99.9
Enterococcus faecium = test: Antibacterial activity against Enterococcus faecium NCTC 7171 incubated for 16 to 20 hrs by microdilution method; format: functional; summary of the method: as §2
[15] = Plasma concentration in ICR mouse neutropenic thigh model of methicillin-resistant Staphylococcus aureus NRS70 infection at 20 mg/kg, sc tid administered every 8 hrs starting from 1 hr post infection and measured 7 hrs post last dose by UPLC analysis; format: ADME, organism-based
Summary of the method: (§4)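 Neutropenic thigh model (cyclophosphamide 200 mg/kg ip, NRS70 im), sc doses at 1, 9 and 17 h; at 24 h cardiac blood and uninfected thigh taken (n = 8 per group); thigh homogenate supernatant and plasma acetonitrile-quenched with internal standard, analysed by UPLC with MRM detection.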

Staphylococcus aureus [16] = test: Antibacterial activity against methicillin-resistant Staphylococcus aureus NRS70 in ICR mouse neutropenic thigh infection model assessed as reduction in bacterial load at 20 mg/kg, sc tid administered every 8 hrs starting from 1 hr post infection and measured 7 hrs post last dose; format: functional, organism-based
Summary of the method: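 Female ICR mice (n = 8 per group) made neutropenic with ip cyclophosphamide 200 mg/kg at 4 days and 1 day pre-infection; 100 μL NRS70 (~1×10^6 CFU/mL in brain–heart infusion) injected im into right thigh; sc doses at 1, 9, 17 h; thighs harvested at 24 h, homogenized, plated in triplicate on LB agar; log10 CFU/g.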

Streptococcus pyogenes = test: Antibacterial activity against Streptococcus pyogenes ATCC 49399 incubated for 16 to 20 hrs by microdilution method; format: functional; summary of the method: as §2
Klebsiella pneumoniae = test: Antibacterial activity against Klebsiella pneumoniae ATCC 700603 incubated for 16 to 20 hrs by microdilution method; format: functional; summary of the method: as §2
HepG2 = test: Cytotoxicity against human HepG2 cells incubated for 16 hrs by XTT assay; format: cell-based; conditions: HepG2, 16 h
Summary of the method: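 HepG2 cells were tested with an XTT viability read-out, in triplicate. IC50 was obtained by nonlinear regression.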

Escherichia coli = test: Antibacterial activity against Escherichia coli ATCC 25922 incubated for 16 to 20 hrs by microdilution method; format: functional; summary of the method: as §2
[17] = Terminal half life in ICR mouse peritonitis model infected with methicillin resistant Staphylococcus aureus ATCC 27660 at 10 mg/kg, iv administered as single dose by UPLC analysis; format: ADME, organism-based; conditions: ICR, in vivo, read-out: beta t1/2
Staphylococcus aureus [18] = test: Antibacterial activity against mecA-positive multidrug resistant Staphylococcus aureus NRS119 incubated for 16 to 20 hrs by microdilution method; format: functional
Staphylococcus aureus [19] = test: Antibacterial activity against mecA-positive multidrug resistant Staphylococcus aureus NRS120 incubated for 16 to 20 hrs by microdilution method; format: functional
[20] = system: Staphylococcus epidermidis; test: Antibacterial activity against Staphylococcus epidermidis ATCC 35547 incubated for 16 to 20 hrs by microdilution method; format: functional; summary of the method: as §2
[21] = AUC (0 to last) in ICR mouse peritonitis model infected with methicillin resistant Staphylococcus aureus ATCC 27660 at 10 mg/kg, po administered as single dose through gavage measured after 30 hrs by UPLC analysis; format: ADME, organism-based; parameters: dose 10 mg/kg, time 0 - last, route oral; conditions: ICR, in vivo; summary of the method: as §1
Enterococcus faecalis [22] = test: Antibacterial activity against methicillin-susceptible Enterococcus faecalis ATCC 29212 incubated for 16 to 20 hrs by microdilution method; format: functional; summary of the method: as §2
[23] = Oral bioavailability in ICR mouse peritonitis model infected with methicillin resistant Staphylococcus aureus ATCC 27660 at 10 mg/kg administered as single dose through gavage by UPLC analysis; format: ADME, organism-based; conditions: ICR, in vivo; summary of the method: as §1
[24] = Drug level in uninfected thighs of ICR mouse neutropenic thigh model of methicillin-resistant Staphylococcus aureus NRS70 infection at 20 mg/kg, sc tid administered every 8 hrs starting from 1 hr post infection and measured 7 hrs post last dose by UPLC analysis; format: ADME, organism-based; conditions: read-out: Drug uptake; summary of the method: as §4
Streptococcus oralis = test: Antibacterial activity against Streptococcus oralis ATCC 9811 incubated for 16 to 20 hrs by microdilution method; format: functional; summary of the method: as §2
Staphylococcus aureus [25] = test: Antibacterial activity against mecA-positive multidrug resistant Staphylococcus aureus COL NRS100 incubated for 16 to 20 hrs by microdilution method; format: functional
[26] = Volume of distribution in ICR mouse peritonitis model infected with methicillin resistant Staphylococcus aureus ATCC 27660 at 10 mg/kg, iv administered as single dose measured up to 24 hrs by UPLC analysis; format: ADME, organism-based; conditions: ICR, in vivo
Staphylococcus aureus [27] = test: Antibacterial activity against vancomycin/methicillin-resistant Staphylococcus aureus VRS2 clinical isolate incubated for 16 to 20 hrs by microdilution method; format: functional
Klebsiella aerogenes = test: Antibacterial activity against Enterobacter aerogenes ATCC 35029 incubated for 16 to 20 hrs by microdilution method; format: functional; summary of the method: as §2
[28] = Cmax in ICR mouse peritonitis model infected with methicillin resistant Staphylococcus aureus ATCC 27660 at 10 mg/kg, po administered as single dose through gavage measured at 1 hr post dose by UPLC analysis; format: ADME, organism-based; parameters: dose 10 mg/kg, route oral; conditions: in vivo
Staphylococcus aureus [29] = test: Antibacterial activity against methicillin-susceptible Staphylococcus aureus ATCC 29213 incubated for 16 to 20 hrs by microdilution method; format: functional
Mus musculus [30] = test: AUC (0 to last) in ICR mouse peritonitis model infected with methicillin resistant Staphylococcus aureus ATCC 27660 at 5 mg/kg, iv administered as single dose measured up to 8 hrs by UPLC analysis; format: ADME, organism-based; parameters: dose 5 mg/kg, route intravenous, time 0 - last; conditions: in vivo; summary of the method: as §3
[31] = Ratio of hemolytic concentration for human RBC to MIC for methicillin-susceptible Staphylococcus aureus ATCC 29213
[32] = Ratio of IC50 for human HepG2 cells to MIC for methicillin-susceptible Staphylococcus aureus ATCC 29213
Summary of the method: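 HepG2 XTT cytotoxicity in triplicate, IC50 by nonlinear regression, divided by broth-microdilution MIC for ATCC 29213.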

Structure (SMILES): N#Cc1ccc(/C=C/c2nc3ccccc3c(=O)n2-c2cccc(C(=O)O)c2)cc1
- AUC(0-inf) [1]: 12300 ng·h/mL
- MIC (Bacillus cereus): > 128 µg/mL
- MBC (Staphylococcus aureus [2]): 32 µg/mL (≈ 81.3 µM)
- Tmax (Mus musculus [3]): 1 h
- hemolysis at 64 ug/ml ([4]; red blood cells, read-out: Activity): < 1%
- MIC (Bacillus licheniformis): > 128 µg/mL
- ED50 (Staphylococcus aureus [5]): 9.4 mg/kg
- fraction unbound at 6 h, 10 µM [6]: 0.035
- AUC(0-inf) [7]: 24300 ng·h/mL
- MIC (Acinetobacter baumannii): ≥ 16 µg/mL
- MIC (Staphylococcus aureus [8]): 16 µg/mL (≈ 40.7 µM)
- MIC (Pseudomonas aeruginosa): ≥ 16 µg/mL
- half-life [9]: > 20 h
- MIC [10]: 1 µg/mL (≈ 2.54 µM)
- clearance [11]: 6.9 mL/min/kg
- AUC(0-t) at 8 h [12]: 19700 ng·h/mL
- MIC (Enterococcus faecalis [13]): > 128 µg/mL
- MBC (Staphylococcus aureus [14]): 64 µg/mL (≈ 163 µM)
- MIC (Enterococcus faecium): > 128 µg/mL
- concentration at 7 h [15]: 1130 ng/mL
- Activity (Staphylococcus aureus [16]): inactive
- MIC (Streptococcus pyogenes): > 128 µg/mL
- MIC (Klebsiella pneumoniae): ≥ 16 µg/mL
- IC50 (HepG2): 62.9 µg/mL (≈ 160 µM)
- MIC (Escherichia coli): ≥ 16 µg/mL
- half-life [17]: ≥ 20 h
- MIC (Staphylococcus aureus [18]): 8 µg/mL (≈ 20.3 µM)
- MIC (Staphylococcus aureus [19]): 8 µg/mL (≈ 20.3 µM)
- MIC [20]: 1 µg/mL (≈ 2.54 µM)
- AUC(0-t) at 30 h [21]: 6800 ng·h/mL
- MIC (Enterococcus faecalis [22]): > 128 µg/mL
- bioavailability [23]: 50%
- concentration at 7 h [24]: 24 ng/mL
- MIC (Streptococcus oralis): > 128 µg/mL
- MIC (Staphylococcus aureus [25]): 16 µg/mL (≈ 40.7 µM)
- Vd [26]: 0.3 L/kg
- MIC (Staphylococcus aureus [27]): 2 µg/mL (≈ 5.08 µM)
- MIC (Klebsiella aerogenes): ≥ 16 µg/mL
- Cmax [28]: 1300 ng/mL

Structure (SMILES): O=c1c2ccccc2nc(/C=C/c2ccc(F)cc2)n1-c1cccc(O)c1
- Activity ([4]; erythrocyte): < 1%
- MIC (Acinetobacter baumannii): ≥ 16 µg/mL
- MIC (Pseudomonas aeruginosa): ≥ 16 µg/mL
- MIC (Enterococcus faecium): ≥ 8 µg/mL
- MIC (Klebsiella pneumoniae): ≥ 16 µg/mL
- IC50 (HepG2): 16.4 µg/mL (≈ 45.8 µM)
- MIC (Escherichia coli): ≥ 16 µg/mL
- MIC (Staphylococcus aureus [29]): 0.25 µg/mL (≈ 0.698 µM)
- AUClast (Mus musculus [30]): 466 µg·min/mL
- Ratio [31]: > 120
- Ratio [32]: >30
- MIC (Klebsiella aerogenes): ≥ 16 µg/mL
